Measured values: ChEMBL document CHEMBL1140686, “Indanylacetic acids as PPAR-delta activator insulin sensitizers” (Bioorg Med Chem Lett, 2007)
pEC50: −log10 of the molar value. Active and inactive are the calls of the source. No cut-off for these calls is given here.

Tests used:
3T3-L1 = assay: Induction of insulin receptor in mouse 3T3L1 cells assessed as insulin sensitizing activity; format: functional, cell-based; details: for pEC50: Mus musculus, 3T3-L1
Outline: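 3T3-L1 preadipocytes grown about 1 week to 2 days post-confluence, then exposed 2 days to compound plus 0.5 µM IGF-1 in DMEM/10% FBS/2 mM glutamine/pen-strep, then 4 days in plain medium. Cells bound 0.1 nM [125I]insulin ± 100 nM unlabeled insulin for 1 h at room temperature, were washed and lysed in 1 N NaOH, then gamma-counted. EC50 taken where a plateau was reached; percent maximal stimulation recorded.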

[1] = target: T1, Peroxisome proliferator-activated receptor alpha (Homo sapiens, UniProt Q07869); assay: (§1) Agonist activity at PPARalpha by FRET assay; format: functional
T1 sequence (Q07869 whole entry): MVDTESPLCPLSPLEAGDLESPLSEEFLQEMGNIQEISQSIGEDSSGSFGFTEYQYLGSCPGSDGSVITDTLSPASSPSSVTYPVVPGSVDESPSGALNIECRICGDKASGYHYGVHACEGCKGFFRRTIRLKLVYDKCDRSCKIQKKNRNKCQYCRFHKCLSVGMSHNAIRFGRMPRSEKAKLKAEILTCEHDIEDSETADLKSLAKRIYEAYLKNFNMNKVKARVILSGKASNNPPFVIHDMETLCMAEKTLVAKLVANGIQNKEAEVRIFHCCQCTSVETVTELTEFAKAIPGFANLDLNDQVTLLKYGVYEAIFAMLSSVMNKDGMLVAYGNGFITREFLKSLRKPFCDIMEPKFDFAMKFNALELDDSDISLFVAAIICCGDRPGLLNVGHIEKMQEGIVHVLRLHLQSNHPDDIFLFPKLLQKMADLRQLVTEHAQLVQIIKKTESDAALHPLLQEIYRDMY
Outline: (§2)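 FRET coactivator-recruitment assay run with the PPAR-δ ligand binding domain (GST-tagged human PPAR-δ LBD) and separately with the PPAR-α ligand binding domain. Compounds were incubated with europium-labelled anti-GST antibody, biotinylated TRAP220 coactivator protein and streptavidin-labelled APC. Read in a fluorimeter at excitation 340 nm and emission 615 and 665 nm.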

[2] = target: Peroxisome proliferator-activated receptor delta (Homo sapiens) (UniProt Q03181); assay: Agonist activity at GST-tagged human PPARdelta by FRET assay
Peroxisome proliferator-activated receptor delta (Homo sapiens), sequence (Q03181 whole entry, looked up): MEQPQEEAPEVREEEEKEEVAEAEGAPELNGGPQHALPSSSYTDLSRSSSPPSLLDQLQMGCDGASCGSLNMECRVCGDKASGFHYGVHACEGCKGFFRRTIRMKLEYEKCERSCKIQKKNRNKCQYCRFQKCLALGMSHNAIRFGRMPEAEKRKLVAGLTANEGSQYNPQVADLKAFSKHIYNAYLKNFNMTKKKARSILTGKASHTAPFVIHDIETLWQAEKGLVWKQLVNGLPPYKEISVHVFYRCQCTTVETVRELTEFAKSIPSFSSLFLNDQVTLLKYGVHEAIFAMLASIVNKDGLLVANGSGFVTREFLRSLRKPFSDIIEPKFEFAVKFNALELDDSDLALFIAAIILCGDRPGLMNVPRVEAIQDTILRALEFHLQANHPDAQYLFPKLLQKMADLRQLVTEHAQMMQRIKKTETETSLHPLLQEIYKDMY

[3] = target: T2, Peroxisome proliferator-activated receptor alpha (Homo sapiens) (UniProt Q07869); assay: as §1; format: functional; outline: as §2
T2 sequence (whole entry): T1 sequence (Q07869 whole entry)

Homo sapiens = species on record: Homo sapiens; assay: Selectivity for PPARdelta over PPARalpha; outline: as §2
Mus musculus = assay: Reduction in blood glucose level in db/db mouse at 10 mg/kg, po; format: functional, organism-based; set-up: dose 10 mg/kg

| SMILES | pEC50 (3T3-L1) | pEC50 [1] | other results |
| --- | --- | --- | --- |
| Cc1sc(-c2ccccc2)nc1CCOc1ccc2c(c1)CC[C@H]2CC(=O)O | 6.57 | 5.00 | Activity (3T3-L1): 60% |
| COc1ccc(-c2nc(C)c(CCOc3ccc4c(c3)CC[C@H]4CC(=O)O)n2C)cc1 | 5.25 | 5.00 | Activity (3T3-L1): 41% |
| Cc1sc(-c2ccc(C(C)C)cc2)nc1CCOc1ccc2c(c1)CC[C@H]2CC(=O)O | 7.60 | 6.25 | – |
| Cc1oc(-c2ccccc2)nc1CCOc1ccc2c(c1)CCC[C@H]2CC(=O)O | – | 5.66 | Activity [2]: 50%; Activity [3]: 58% |
| CCOc1ccc(-c2nc(CCOc3ccc4c(c3)CC[C@H]4CC(=O)O)c(C)s2)cc1 | 6.78 | 5.00 | – |
| Cc1oc(-c2ccccc2)nc1CCOc1ccc2c(c1)CCC2C(C)C(=O)O (configuration not stated) | – | 6.66 | Ratio EC50 (Homo sapiens): 1.8 |
| Cc1sc(-c2ccccc2F)nc1CCOc1ccc2c(c1)CC[C@H]2CC(=O)O | 5.79 | 5.00 | – |
| Cc1oc(-c2ccc(C(C)C)cc2)nc1CCOc1ccc2c(c1)CC[C@H]2CC(=O)O | 7.48 | 6.52 | – |
| COc1cccc(-c2nc(CCOc3ccc4c(c3)CC[C@H]4CC(=O)O)c(C)s2)c1 | 7.49 | 5.16 | – |
| Cc1sc(-c2ccc(-c3ccccc3)cc2)nc1CCOc1ccc2c(c1)CC[C@H]2CC(=O)O | 6.57 | 5.00 | – |
| CCc1ccc(-c2nc(CCOc3ccc4c(c3)CC[C@H]4CC(=O)O)c(C)o2)cc1 | 7.57 | 7.11 | – |
| Cc1c(CCOc2ccc3c(c2)CC[C@H]3CC(=O)O)nc(-c2ccccc2)n1C | 6.22 | 5.00 | Activity (3T3-L1): 55% |
| Cc1nc(-c2ccccc2)n(C)c1CCOc1ccc2c(c1)CC[C@H]2CC(=O)O | 5.23 | 5.00 | Activity (3T3-L1): 19% |
| Cc1oc(-c2ccccc2)nc1CCOc1ccc2c(c1)CCC2CC(=O)O (configuration not stated) | – | 6.05 | Ratio EC50 (Homo sapiens): 32 |
| Cc1oc(-c2ccc(F)cc2)nc1CCOc1ccc2c(c1)CC[C@H]2CC(=O)O | 6.45 | 6.30 | – |
| Cc1sc(-c2cccc(C(F)(F)F)c2)nc1CCOc1ccc2c(c1)CC[C@H]2CC(=O)O | 7.35 | 5.00 | – |
| Cc1ccc(-c2nc(CCOc3ccc4c(c3)CC[C@H]4CC(=O)O)c(C)o2)cc1 | 7.62 | 6.35 | – |
| Cc1sc(-c2ccc(Cl)cc2)nc1CCOc1ccc2c(c1)CC[C@H]2CC(=O)O | 6.01 | 5.00 | – |
| Cc1oc(-c2ccccc2)nc1CCOc1ccc2c(c1)OCC2CC(=O)O (configuration not stated) | – | 5.00 | Activity [3]: 15% |
| O=C(O)C[C@@H]1CCc2cc(OCCc3nc(-c4ccccc4)oc3CCc3ccccc3)ccc21 | < 5.52 | 5.00 | Activity (3T3-L1): 9% |
| Cc1sc(-c2ccc3c(c2)OCO3)nc1CCOc1ccc2c(c1)CC[C@H]2CC(=O)O | 7.18 | 5.92 | – |
| COc1ccc(-c2nc(CCOc3ccc4c(c3)CC[C@H]4CC(=O)O)c(C)n2C)cc1 | 6.19 | 5.00 | Activity (3T3-L1): 56% |
| Cc1oc(-c2ccccc2)nc1CCOc1ccc2c(c1)CC(C)C2CC(=O)O (configuration not stated) | 5.26 | 5.13 | Activity (3T3-L1): 58%; Activity [3]: 11% |
| COC(C(=O)O)C1CCc2cc(OCCc3nc(-c4ccccc4)oc3C)ccc21 (configuration not stated) | – | – | Ratio EC50 (Homo sapiens): 0.15 |
| CCc1ccc(-c2nc(CCOc3ccc4c(c3)CC[C@H]4CC(=O)O)c(C)n2C)cc1 | 6.99 | 5.00 | – |
| Cc1ccc(-c2nc(CCOc3ccc4c(c3)CC[C@H]4CC(=O)O)c(C)s2)cc1 | 7.19 | 6.23 | – |

| SMILES | pEC50 (3T3-L1) | pEC50 [1] | other results |
| --- | --- | --- | --- |
| Cc1oc(-c2ccc(Cl)cc2)nc1CCOc1ccc2c(c1)CC[C@H]2CC(=O)O | 6.67 | 5.93 | – |
| Cc1sc(-c2cccc(F)c2)nc1CCOc1ccc2c(c1)CC[C@H]2CC(=O)O | 6.85 | 5.19 | – |
| Cc1oc(-c2cccc(F)c2)nc1CCOc1ccc2c(c1)CC[C@H]2CC(=O)O | 6.43 | 5.77 | – |
| Cc1c(CCOc2ccc3c(c2)CC[C@H]3CC(=O)O)nc(-c2ccc(-c3ccccc3)cc2)n1C | 7.27 | 5.00 | – |
| Cc1oc(-c2ccccc2)nc1CCOc1ccc2c(c1)C(C)(C)CC2CC(=O)O (configuration not stated) | 6.60 | 5.00 | Activity [2]: 38%; Activity (3T3-L1): 66%; Activity [3]: 7.5% |
| CCc1ccc(-c2nc(CCOc3ccc4c(c3)CC[C@H]4CC(=O)O)c(CC)o2)cc1 | 7.46 | 5.60 | – |
| Cc1sc(-c2ccc(F)cc2)nc1CCOc1ccc2c(c1)CC[C@H]2CC(=O)O | 6.26 | 5.64 | – |
| Cc1nc(-c2ccc(-c3ccccc3)cc2)n(C)c1CCOc1ccc2c(c1)CC[C@H]2CC(=O)O | 7.15 | 5.00 | – |
| Cc1oc(-c2ccc(C#N)cc2)nc1CCOc1ccc2c(c1)CC[C@H]2CC(=O)O | 6.52 | 5.00 | – |
| CCCc1oc(-c2ccccc2)nc1CCOc1ccc2c(c1)CC[C@H]2CC(=O)O | 5.52 | 5.00 | Activity (3T3-L1): 32% |
| Cc1oc(-c2ccc(C(C)(C)C)cc2)nc1CCOc1ccc2c(c1)CC[C@H]2CC(=O)O | – | 6.26 | – |
| COc1ccc(-c2nc(CCOc3ccc4c(c3)CC[C@H]4CC(=O)O)c(C)s2)cc1 | 6.78 | 5.48 | – |
| Cc1sc(-c2ccc(OC(F)(F)F)cc2)nc1CCOc1ccc2c(c1)CC[C@H]2CC(=O)O | 6.65 | 5.10 | – |
| CCc1oc(-c2ccccc2)nc1CCOc1ccc2c(c1)CC[C@H]2CC(=O)O | 6.73 | 5.00 | – |
| Cc1cccc(-c2nc(CCOc3ccc4c(c3)CC[C@H]4CC(=O)O)c(C)o2)c1 | 7.00 | 5.94 | – |
| COc1cccc(-c2nc(CCOc3ccc4c(c3)CC[C@H]4CC(=O)O)c(C)o2)c1 | 7.09 | 5.72 | – |
| Cc1cccc(-c2nc(CCOc3ccc4c(c3)CC[C@H]4CC(=O)O)c(C)s2)c1 | 7.30 | 5.17 | – |
| CN(CCOc1ccc(CC2SC(=O)NC2=O)cc1)c1ccccn1 (configuration not stated) | – | – | Activity (Mus musculus): Active |
| COc1ccc(-c2nc(CCOc3ccc4c(c3)CC[C@H]4CC(=O)O)c(C)o2)cc1 | 7.54 | 6.10 | – |
| Cc1oc(-c2cccc(Cl)c2)nc1CCOc1ccc2c(c1)CC[C@H]2CC(=O)O | 6.70 | 5.80 | – |
| CCc1ccc(-c2nc(C)c(CCOc3ccc4c(c3)CC[C@H]4CC(=O)O)n2C)cc1 | 6.81 | 5.00 | – |
| CCc1oc(-c2ccc(C)cc2)nc1CCOc1ccc2c(c1)CC[C@H]2CC(=O)O | 7.52 | 5.99 | – |
| CCC(C(=O)O)C1CCc2cc(OCCc3nc(-c4ccccc4)oc3C)ccc21 (configuration not stated) | – | 6.89 | Ratio EC50 (Homo sapiens): 0.22 |
| Cc1oc(-c2ccccc2)nc1CCOc1ccc2c(c1)CC[C@H]2CC(=O)O | 6.64 | 5.61 | – |
| Cc1oc(-c2cccc(C#N)c2)nc1CCOc1ccc2c(c1)CC[C@H]2CC(=O)O | 6.79 | 5.00 | – |
